Test results as given in ChEMBL document CHEMBL4665863 (Bioorg Med Chem, 2020).
Values after ≈ are worked out from the molar mass of the structure shown. One block for each compound: values may come before it. Active and inactive are the calls of the source. The rule behind the calls is not given here.

Assays:
[1] = system: Bacillus pumilus; assay: Antibacterial activity against Bacillus pumilus CMCC63202 incubated for 24 hrs by CLSI-based broth microdilution method; assay type: functional
[2] = system: Bacillus subtilis; assay: Antibacterial activity against Bacillus subtilis ATCC9372 incubated for 24 hrs by CLSI-based broth microdilution method; assay type: functional
[3] = system: Escherichia coli; assay: Antibacterial activity against Escherichia coli ATCC25922 incubated for 24 hrs by CLSI-based broth microdilution method; assay type: functional; settings: ATCC 25922
[4] = system: Staphylococcus aureus; assay: Antibacterial activity against Staphylococcus aureus ATCC25923 incubated for 24 hrs by CLSI-based broth microdilution method; assay type: functional
[5] = system: Staphylococcus aureus; assay: Antibacterial activity against Staphylococcus aureus clinical isolate incubated for 24 hrs by CLSI-based broth microdilution method; assay type: functional
[6] = system: Staphylococcus aureus; assay: Antibacterial activity against penicillin-resistant Staphylococcus aureus incubated for 24 hrs by CLSI-based broth microdilution method; assay type: functional
[7] = system: Staphylococcus aureus; assay: Antibacterial activity against methicillin-resistant Staphylococcus aureus ATCC43300 incubated for 24 hrs by CLSI-based broth microdilution method; assay type: functional
[8] = system: Pseudomonas aeruginosa; assay: Antibacterial activity against Pseudomonas aeruginosa ATCC27853 incubated for 24 hrs by CLSI-based broth microdilution method; assay type: functional
[9] = system: Bacillus subtilis; assay: Inhibition of ftsZ in Bacillus subtilis assessed as increase in enzyme polymerization kinetics at 5 ug/ml measured for 30 mins by microtiter plate-based light scattering assay; settings: dose 5.0 µg/ml
Method in brief: (§1)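 Purified recombinant B. subtilis FtsZ was used. Polymerization was followed as light scattering in microtiter plates, read as time-dependent absorbance at 340 nm at several compound concentrations. Vehicle, CIP and LIN served as controls.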

[10] = system: Staphylococcus aureus; assay: Bacteriostatic activity against Staphylococcus aureus clinical isolate assessed as ratio of MBC to MIC; assay type: functional
[11] = system: Staphylococcus aureus; assay: Bactericidal activity against methicillin-resistant Staphylococcus aureus ATCC43300 assessed as reduction in number of colony forming units incubated for 24 hrs followed by re-plating and reincubation on tryptic soy agar plate for 24 hrs; assay type: functional
[12] = system: Staphylococcus aureus; assay: Bacteriostatic activity against methicillin-resistant Staphylococcus aureus ATCC43300 assessed as ratio of MBC to MIC; assay type: functional
[13] = system: Staphylococcus aureus; assay: Bactericidal activity against Staphylococcus aureus clinical isolate assessed as reduction in number of colony forming units incubated for 24 hrs followed by re-plating and reincubation on tryptic soy agar plate for 24 hrs; assay type: functional
[14] = system: Staphylococcus aureus; assay: Bactericidal activity against Staphylococcus aureus ATCC25923 assessed as reduction in number of colony forming units incubated for 24 hrs followed by re-plating and reincubation on tryptic soy agar plate for 24 hrs; assay type: functional
[15] = system: Staphylococcus aureus; assay: Bacteriostatic activity against penicillin-resistant Staphylococcus aureus assessed as ratio of MBC to MIC; assay type: functional
[16] = system: Staphylococcus aureus; assay: Bacteriostatic activity against Staphylococcus aureus ATCC25923 assessed as ratio of MBC to MIC; assay type: functional
[17] = system: Staphylococcus aureus; assay: Bactericidal activity against penicillin-resistant Staphylococcus aureus assessed as reduction in number of colony forming units incubated for 24 hrs followed by re-plating and reincubation on tryptic soy agar plate for 24 hrs; assay type: functional
[18] = system: Bacillus subtilis; assay: Inhibition of ftsZ in Bacillus subtilis assessed as increase in enzyme polymerization kinetics at 10 ug/ml measured for 30 mins by microtiter plate-based light scattering assay; settings: dose 10.0 µg/ml
[19] = system: Staphylococcus aureus; assay: In-vivo antibacterial activity against Staphylococcus aureus infected in KM mouse model assessed as reduction in bacterial load in blood at 10 mg/kg, iv administered thrice daily and measured after 48 hrs; assay type: functional, organism-based
Method in brief: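 Groups of four KM mice (average 20 g) were infected i.v. with 8.5 × 10⁸ CFU of a clinical S. aureus isolate resistant to CIP and ERY, in 0.15 mL saline. Treatment was 10 mg/kg i.v. three times daily. Vehicle was 2% DMAC, 30% PEG400/PG (1:1) and 5% HPβCD in water; vehicle and LIN arms were included. At 48 h, retro-orbital blood (0.1 mL) was plated on TSA for CFU counts.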

[20] = system: Staphylococcus aureus; assay: Potency index, ratio of PC190723 MIC to test compound MIC for antibacterial activity against methicillin-resistant Staphylococcus aureus ATCC43300 incubated for 24 hrs by CLSI-based broth microdilution method; assay type: functional
[21] = system: Staphylococcus aureus; assay: Potency index, ratio of linezolid MIC to test compound MIC for antibacterial activity against penicillin-resistant Staphylococcus aureus incubated for 24 hrs by CLSI-based broth microdilution method; assay type: functional
[22] = system: Staphylococcus aureus; assay: Bactericidal activity against Staphylococcus aureus clinical isolate assessed as reduction in number of colony forming units at 0.5 times MIC incubated for 24 hrs by Time-kill assay; assay type: functional, organism-based
[23] = system: Staphylococcus aureus; assay: Potency index, ratio of linezolid MIC to test compound MIC for antibacterial activity against methicillin-resistant Staphylococcus aureus ATCC43300 incubated for 24 hrs by CLSI-based broth microdilution method; assay type: functional
[24] = system: Staphylococcus aureus; assay: Bactericidal activity against Staphylococcus aureus clinical isolate assessed as reduction in number of colony forming units at 1XMIC incubated for 24 hrs by Time-kill assay; assay type: functional
[25] = system: Staphylococcus aureus; assay: Potency index, ratio of PC190723 MIC to test compound MIC for antibacterial activity against penicillin-resistant Staphylococcus aureus incubated for 24 hrs by CLSI-based broth microdilution method; assay type: functional
[26] = system: Staphylococcus aureus; assay: Bactericidal activity against Staphylococcus aureus clinical isolate assessed as reduction in number of colony forming units at 4XMIC incubated for 9 hrs by Time-kill assay; assay type: functional
[27] = system: Staphylococcus aureus; assay: Potency index, ratio of ciprofloxacin MIC to test compound MIC for antibacterial activity against methicillin-resistant Staphylococcus aureus ATCC43300 incubated for 24 hrs by CLSI-based broth microdilution method; assay type: functional
[28] = system: Bacillus subtilis; assay: Inhibition of ftsZ in Bacillus subtilis assessed as increase in enzyme polymerization kinetics measured for 30 mins by microtiter plate-based light scattering assay; method in brief: as §1
[29] = system: HeLa; assay: Cytotoxicity against human Hela cells assessed as reduction in cell viability incubated for 48 hrs by MTT assay; assay type: cell-based
Method in brief: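 HeLa (human cervical cancer) cells were exposed continuously for 48 h, and viability was read by MTT.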

[30] = system: Bacillus subtilis; assay: Inhibition of FtsZ in Bacillus subtilis ATCC9372 assessed as inhibition of bacterial cell elongation by measuring bacterial cell length at 0.25 ug/ml incubated for 18 hrs by phase contrast microscopic analysis (reference value: 2.28 +/- 0.29 um); settings: dose 0.25 µg/ml
Method in brief: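 Compound at 0.25 μg/mL, compared with untreated cells, imaged by microscopy. For B. subtilis ATCC9372, cell length was measured (n = 15). For S. aureus ATCC CI, cell diameter was measured (n = 15). Mean and SD were reported.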

[31] = system: Staphylococcus aureus; assay: Bactericidal activity against Staphylococcus aureus clinical isolate assessed as reduction in number of colony forming units at 2XMIC incubated for 12 hrs by Time-kill assay; assay type: functional
[32] = system: Staphylococcus aureus; assay: Inhibition of FtsZ in Staphylococcus aureus clinical isolate assessed as inhibition of bacterial cell elongation by measuring bacterial cell diameter at 0.25 ug/ml incubated for 18 hrs by phase contrast microscopic analysis (reference value: 0.79 +/- 0.05 um); settings: dose 0.25 µg/ml

SMILES: CCCCc1ccc(C2=NO[C@@H](COc3ccc(F)c(C(N)=O)c3F)C2)cc1
MIC [1]: 0.5 µg/mL (≈ 1.29 µM)
MIC [2]: 0.25 µg/mL (≈ 0.644 µM)
MIC [3]: > 64 µg/mL
MIC [4]: 4 µg/mL (≈ 10.3 µM)
MIC [5]: 2 µg/mL (≈ 5.15 µM)
MIC [6]: 1 µg/mL (≈ 2.57 µM)
MIC [7]: 2 µg/mL (≈ 5.15 µM)
MIC [8]: > 64 µg/mL
FtsZ polymerization increase (active/inactive call) [9]: Active

FtsZ polymerization increase (active/inactive call) [9]: Active
SMILES: CCCCc1ccc(-c2cc(COc3ccc(F)c(C(N)=O)c3F)on2)cc1

SMILES: NC(=O)c1c(F)ccc(OCC2=NOC(c3ccc(Cl)cc3Cl)C2)c1F (configuration not stated)
MIC [1]: 0.5 µg/mL (≈ 1.25 µM)
MIC [2]: 2 µg/mL (≈ 4.99 µM)
MIC [3]: > 64 µg/mL
MIC [4]: 32 µg/mL (≈ 79.8 µM)
MIC [5]: 16 µg/mL (≈ 39.9 µM)
MIC [6]: 32 µg/mL (≈ 79.8 µM)
MIC [7]: 16 µg/mL (≈ 39.9 µM)
MIC [8]: > 64 µg/mL

SMILES: CC[C@H]1OC(=O)[C@H](C)[C@@H](O[C@H]2C[C@@](C)(OC)[C@@H](O)[C@H](C)O2)[C@H](C)[C@@H](O[C@@H]2O[C@H](C)C[C@H](N(C)C)[C@H]2O)[C@](C)(OC)C[C@@H](C)C(=O)[C@H](C)[C@@H](O)[C@]1(C)O [CLARITHROMYCIN]
Ratio [10]: inactive
MBC [11]: inactive
MIC [4]: 0.125 µg/mL (≈ 0.167 µM)
Ratio [12]: inactive
MIC [5]: > 64 µg/mL
MBC [13]: inactive
MBC [14]: 4 µg/mL (≈ 5.35 µM)
MIC [7]: > 64 µg/mL
Ratio [15]: inactive
Ratio [16]: 32
MBC [17]: inactive

SMILES: NC(=O)c1c(F)ccc(OCc2nc3cc(Cl)cnc3s2)c1F
MIC [1]: 0.5 µg/mL (≈ 1.41 µM)
MIC [2]: 0.5 µg/mL (≈ 1.41 µM)
MIC [3]: > 64 µg/mL
MIC [4]: 1 µg/mL (≈ 2.81 µM)
MIC [5]: 1 µg/mL (≈ 2.81 µM)
MIC [6]: 1 µg/mL (≈ 2.81 µM)
MIC [7]: 1 µg/mL (≈ 2.81 µM)
MIC [8]: > 64 µg/mL

inhibition [18]: inactive
SMILES: O=C(O)c1cn(C2CC2)c2cc(N3CCNCC3)c(F)cc2c1=O

SMILES: CC[C@H]1OC(=O)[C@H](C)[C@@H](O[C@H]2C[C@@](C)(OC)[C@@H](O)[C@H](C)O2)[C@H](C)[C@@H](O[C@@H]2O[C@H](C)C[C@H](N(C)C)[C@H]2O)[C@](C)(O)C[C@@H](C)C(=O)[C@H](C)[C@@H](O)[C@]1(C)O [ERYTHROMYCIN]
MIC [1]: ≤ 0.125 µg/mL
MIC [2]: ≤ 0.125 µg/mL
MIC [3]: 16 µg/mL (≈ 21.8 µM)
MIC [4]: ≤ 0.125 µg/mL
MIC [5]: > 64 µg/mL
MIC [7]: > 64 µg/mL
MIC [8]: 32 µg/mL (≈ 43.6 µM)

SMILES: CCCCc1ccc(C2=NO[C@H](COc3ccc(F)c(C(N)=O)c3F)C2)cc1
MIC [1]: ≤ 0.125 µg/mL
MIC [2]: ≤ 0.125 µg/mL
MIC [3]: > 64 µg/mL
MIC [4]: 0.25 µg/mL (≈ 0.644 µM)
MIC [5]: ≤ 0.125 µg/mL
MIC [6]: 0.25 µg/mL (≈ 0.644 µM)
MIC [7]: ≤ 0.125 µg/mL
MIC [8]: > 64 µg/mL
FtsZ polymerization increase (active/inactive call) [9]: Active

SMILES: CC(=O)NC[C@H]1CN(c2ccc(N3CCOCC3)c(F)c2)C(=O)O1 [LINEZOLID]
MIC [1]: 1 µg/mL (≈ 2.96 µM)
MIC [2]: 0.5 µg/mL (≈ 1.48 µM)
MIC [3]: > 64 µg/mL
MBC [11]: > 64 µg/mL
MIC [5]: 1 µg/mL (≈ 2.96 µM)
MBC [13]: 64 µg/mL (≈ 190 µM)
MIC [6]: 1 µg/mL (≈ 2.96 µM)
MBC [14]: > 64 µg/mL
inhibition [18]: inactive
MIC [8]: > 64 µg/mL
Activity [19]: Active
MBC [17]: > 64 µg/mL

SMILES: CC(C)(C)c1ccc(C2=NOC(COc3ccc(F)c(C(N)=O)c3F)C2)cc1 (configuration not stated)
MIC [1]: ≤ 0.125 µg/mL
MIC [2]: 0.25 µg/mL (≈ 0.644 µM)
MIC [3]: > 64 µg/mL
MIC [4]: 4 µg/mL (≈ 10.3 µM)
MIC [5]: 4 µg/mL (≈ 10.3 µM)
MIC [6]: 4 µg/mL (≈ 10.3 µM)
MIC [7]: 2 µg/mL (≈ 5.15 µM)
MIC [8]: > 64 µg/mL

SMILES: CCCCc1ccc(C2=NOC(COc3ccc(F)c(C(N)=O)c3F)C2)cc1 (configuration not stated)
MIC [1]: ≤ 0.125 µg/mL
MIC [2]: 0.5 µg/mL (≈ 1.29 µM)
Ratio [20]: 4
MIC [3]: > 64 µg/mL
Ratio [10]: 1
Ratio [21]: 2
Activity [22]: Active
MBC [11]: 0.5 µg/mL (≈ 1.29 µM)
Ratio [23]: 8
Activity [24]: <1 10^3CFU/ml
MIC [4]: 0.5 µg/mL (≈ 1.29 µM)
Ratio [12]: 2
MIC [5]: 0.5 µg/mL (≈ 1.29 µM)
MBC [13]: 0.5 µg/mL (≈ 1.29 µM)
MIC [6]: 0.5 µg/mL (≈ 1.29 µM)
MBC [14]: 0.5 µg/mL (≈ 1.29 µM)
Ratio [25]: 2
MIC [7]: 0.25 µg/mL (≈ 0.644 µM)
Activity [26]: <1 10^3CFU/ml
Ratio [27]: 64
MIC [8]: > 64 µg/mL
Activity [19]: Active
inhibition [28]: Dose-dependent effect
Ratio [15]: 2
Ratio [16]: 1
IC50 [29]: > 64 µg/mL
cell length [30]: 29.3 µm
Activity [31]: <1 10^3CFU/ml
MBC [17]: 1 µg/mL (≈ 2.57 µM)
FtsZ polymerization increase (active/inactive call) [9]: Active
cell diameter [32]: 2.41 µm

SMILES: NC(=O)c1c(F)ccc(OCC2CC(c3ccc(F)cc3)=NO2)c1F (configuration not stated)
MIC [1]: 32 µg/mL (≈ 91.4 µM)
MIC [2]: 8 µg/mL (≈ 22.8 µM)
MIC [3]: > 64 µg/mL
MIC [4]: 64 µg/mL (≈ 183 µM)
MIC [6]: 64 µg/mL (≈ 183 µM)
MIC [7]: 64 µg/mL (≈ 183 µM)
MIC [8]: > 64 µg/mL
